Test results as given in ChEMBL document CHEMBL1155080, “Alpha2-adrenoreceptors profile modulation. 4. From antagonist to agonist behavior” (J Med Chem, 2008).
Active and inactive are the calls of the source. No cut-off for these calls is given here.

Columns and labels:
[1] = target: T1, Alpha-2A adrenergic receptor (Homo sapiens, UniProt P08913); experiment: Displacement of [3H]RS79948-197 from human recombinant adrenergic alpha2A receptor expressed in CHO cells; format: cell-based
T1 sequence (P08913 whole entry): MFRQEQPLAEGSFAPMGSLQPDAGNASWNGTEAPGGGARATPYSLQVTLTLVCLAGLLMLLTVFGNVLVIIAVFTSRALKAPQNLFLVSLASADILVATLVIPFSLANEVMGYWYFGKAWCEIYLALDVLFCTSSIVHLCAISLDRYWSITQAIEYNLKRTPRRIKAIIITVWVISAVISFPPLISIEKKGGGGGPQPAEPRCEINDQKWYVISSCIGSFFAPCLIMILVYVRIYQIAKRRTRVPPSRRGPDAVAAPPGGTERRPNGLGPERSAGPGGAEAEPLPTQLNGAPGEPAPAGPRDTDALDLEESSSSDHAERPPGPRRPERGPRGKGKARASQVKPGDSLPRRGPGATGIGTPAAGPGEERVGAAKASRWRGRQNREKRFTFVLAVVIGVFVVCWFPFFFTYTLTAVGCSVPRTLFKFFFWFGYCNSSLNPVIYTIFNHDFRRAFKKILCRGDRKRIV
Method in brief: (§1)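 Competition binding on membranes from CHO cells stably expressing each human α2 subtype (1-3 pmol/mg receptor). Assay in 50 mM potassium phosphate, pH 7.4, with 5-10 µg protein. Eight competitor dilutions, 30 min at room temperature, then vacuum filtration and scintillation counting. IC50 by one-site nonlinear regression, converted with Cheng-Prusoff; mean ± SEM, 3-6 experiments.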

[2] = target: T2, Alpha-2A adrenergic receptor (Homo sapiens) (UniProt P08913); experiment: (§2) Agonist activity at human recombinant adrenergic alpha2A receptor expressed in CHO cells assessed as stimulation of extracellular acidification; format: functional, cell-based
T2 sequence (whole entry): T1 sequence (P08913 whole entry)

[3] = target: T3, Alpha-2B adrenergic receptor (Homo sapiens, UniProt P18089); experiment: Displacement of [3H]RS79948-197 from human recombinant adrenergic alpha2B receptor expressed in CHO cells; format: cell-based; method in brief: as §1
T3 sequence (P18089 whole entry): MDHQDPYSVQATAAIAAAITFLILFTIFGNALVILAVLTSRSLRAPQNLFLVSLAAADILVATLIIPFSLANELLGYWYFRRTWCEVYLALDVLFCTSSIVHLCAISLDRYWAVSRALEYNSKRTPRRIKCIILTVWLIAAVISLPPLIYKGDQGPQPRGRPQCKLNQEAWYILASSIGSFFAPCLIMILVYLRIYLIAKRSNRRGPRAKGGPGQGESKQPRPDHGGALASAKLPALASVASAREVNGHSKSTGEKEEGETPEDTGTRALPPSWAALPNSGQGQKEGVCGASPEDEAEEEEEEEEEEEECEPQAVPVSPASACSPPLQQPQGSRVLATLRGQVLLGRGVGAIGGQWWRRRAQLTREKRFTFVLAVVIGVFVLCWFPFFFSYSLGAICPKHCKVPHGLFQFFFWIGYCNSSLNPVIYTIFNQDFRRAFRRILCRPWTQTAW

[4] = target: T4, Alpha-2B adrenergic receptor (Homo sapiens) (UniProt P18089); experiment: (§3) Agonist activity at human recombinant adrenergic alpha2B receptor expressed in CHO cells; format: functional, cell-based
T4 sequence (whole entry): T3 sequence (P18089 whole entry)
Method in brief: (§4)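 Cytosensor microphysiometry. Stable CHO cells were seeded at 3 × 10⁵ cells/cup, grown 24 h at 37 °C/5% CO₂, then perfused with bicarbonate-free DMEM at 100 µL/min. Over 90 s pump cycles, pH was read for 20 s. Response is the peak acidification rate minus the mean of three pre-agonist readings. pEC50 is the concentration giving 50% of maximum; mean ± SEM, 3-6 experiments.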

[5] = target: T5, Alpha-2C adrenergic receptor (Homo sapiens, UniProt P18825); experiment: Displacement of [3H]RS79948-197 from human recombinant adrenergic Alpha-2C receptor expressed in CHO cells; format: cell-based; method in brief: as §1
T5 sequence (P18825 whole entry): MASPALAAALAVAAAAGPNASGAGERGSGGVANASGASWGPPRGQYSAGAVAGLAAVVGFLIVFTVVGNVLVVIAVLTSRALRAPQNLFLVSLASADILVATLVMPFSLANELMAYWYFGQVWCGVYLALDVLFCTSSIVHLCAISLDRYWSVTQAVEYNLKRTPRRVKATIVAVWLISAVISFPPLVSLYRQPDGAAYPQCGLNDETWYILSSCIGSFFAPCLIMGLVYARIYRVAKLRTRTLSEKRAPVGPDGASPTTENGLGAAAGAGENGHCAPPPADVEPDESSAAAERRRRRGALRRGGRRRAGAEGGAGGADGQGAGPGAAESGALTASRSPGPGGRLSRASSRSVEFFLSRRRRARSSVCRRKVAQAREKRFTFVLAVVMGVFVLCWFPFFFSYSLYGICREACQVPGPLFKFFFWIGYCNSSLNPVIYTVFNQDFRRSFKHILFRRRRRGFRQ

[6] = target: T6, Alpha-2C adrenergic receptor (Homo sapiens) (UniProt P18825); experiment: (§5) Agonist activity at human recombinant adrenergic Alpha-2C receptor expressed in CHO cells assessed as stimulation of extracellular acidification; format: functional, cell-based; method in brief: as §4
T6 sequence (whole entry): T5 sequence (P18825 whole entry)

[7] = target: T2, Alpha-2A adrenergic receptor (Homo sapiens); experiment: Antagonist activity at human recombinant adrenergic alpha2A receptor expressed in CHO cells; format: functional, cell-based
Method in brief: (§6)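 Clonidine-curve shift measured by Cytosensor microphysiometry of extracellular acidification in CHO cells stably expressing the individual human α2 subtype. Cells were seeded at 3 × 10⁵ cells/cup for 24 h at 37 °C/5% CO₂ and perfused with bicarbonate-free DMEM at 100 µL/min. A control clonidine concentration-response curve was run, then antagonist was applied ≥30 min before a repeat curve. Kb = M/(EC50 ratio − 1), reported as pKb; 3–6 experiments.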

[8] = target: T4, Alpha-2B adrenergic receptor (Homo sapiens); experiment: Antagonist activity at human recombinant adrenergic alpha2B receptor expressed in CHO cells; format: functional, cell-based; method in brief: as §6
[9] = target: T6, Alpha-2C adrenergic receptor (Homo sapiens); experiment: Antagonist activity at human recombinant adrenergic Alpha-2C receptor expressed in CHO cells; format: functional, cell-based; method in brief: as §6
[10] = target: T3, Alpha-2B adrenergic receptor; experiment: as §3; format: functional, cell-based; method in brief: as §4
[11] = target: T4, Alpha-2B adrenergic receptor (Homo sapiens); experiment: Intrinsic activity at human recombinant adrenergic alpha2B receptor expressed in CHO cells relative to (-)-noradrenaline; format: cell-based
Method in brief: (§7)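 Acidification rate was measured by Cytosensor microphysiometry in stably transfected CHO cells (3 × 10⁵ cells/cup, bicarbonate-free DMEM perfusion). Each response is the peak rate change minus the pre-agonist baseline. Emax from concentration-response curves is expressed as a fraction of the (-)-noradrenaline maximum, taken as 1; mean ± SEM, 3-6 experiments.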

[12] = target: T1, Alpha-2A adrenergic receptor; experiment: as §2; format: functional, cell-based
[13] = target: T2, Alpha-2A adrenergic receptor (Homo sapiens); experiment: Intrinsic activity at human recombinant adrenergic alpha2A receptor expressed in CHO cells assessed as stimulation of extracellular acidification relative to (-)-noradrenaline; format: cell-based
Method in brief: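 Microphysiometry (Cytosensor) of extracellular acidification rate in CHO cells stably expressing human α2A. Cells were seeded at 3 × 10⁵ cells/cup and cultured 24 h at 37 °C, then perfused with bicarbonate-free DMEM at 100 µL/min, with agonist diluted into running medium. Response was taken as the maximum after agonist minus the mean of three pre-agonist readings. Emax is expressed as a fraction of (−)-noradrenaline (=1); 3–6 experiments.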

[14] = target: T5, Alpha-2C adrenergic receptor; experiment: as §5; format: functional, cell-based; method in brief: as §4
[15] = target: T6, Alpha-2C adrenergic receptor (Homo sapiens); experiment: Intrinsic activity at human recombinant adrenergic Alpha-2C receptor expressed in CHO cells assessed as stimulation of extracellular acidification relative to (-)-noradrenaline; format: cell-based; method in brief: as §7
[16] = Agonist activity at adrenergic alpha2 receptor in rat vas deferens; format: functional, tissue-based
Rattus norvegicus = organism: Rattus norvegicus; experiment: Intrinsic activity at adrenergic alpha2 receptor in rat vas deferens relative to clonidine; format: tissue-based

Ki [1] [nM] | Activity [2] | Ki [3] [nM] | Activity [4] | Ki [5] [nM] | Activity [6] | EC50 [10] [nM] | Intrinsic activity [11] | EC50 [14] [nM] | Intrinsic activity [15] | Structure (SMILES) | pKb [7] | pKb [8] | pKb [9] | EC50 [12] [nM] | Intrinsic activity [13] | EC50 [16] [nM] | Intrinsic activity (Rattus norvegicus)
282 | inactive | 1660 | inactive | 1580 | inactive |  |  |  |  | c1ccc(-c2ccc3c(c2)OCC(C2=NCCN2)O3)cc1 (stereo unspecified) |  |  |  |  |  |  | 
 | inactive |  | inactive |  | inactive |  |  |  |  | COC(C)(Oc1ccccc1-c1ccccc1)C1=NCCN1 (stereo unspecified) |  |  |  |  |  |  | 
398 | inactive | 1000 | inactive | 1260 | inactive |  |  |  |  | c1ccc(-c2ccc3c(c2)OC(C2=NCCN2)CO3)cc1 (stereo unspecified) |  |  |  |  |  |  | 
 |  |  |  |  |  |  |  |  |  | c1ccc2c(c1)OCC(C1=NCCN1)O2 (stereo unspecified) | 7.73 | 7.16 | 7.92 |  |  |  | 
257 | inactive |  |  |  | inactive | 15800 | 0.5 |  |  | COC1(C2=NCCN2)COc2c(cccc2-c2ccccc2)O1 (stereo unspecified) |  |  |  |  |  |  | 
214 | inactive | 871 |  | 676 |  | 31600 | 0.8 | 3550 | 0.5 | CC(Oc1ccccc1/C=N/OCc1ccccc1)C1=NCCN1 (stereo unspecified) |  |  |  |  |  |  | 
240 | inactive | 479 |  | 692 |  | 22400 | 0.45 | 3160 | 0.4 | c1ccc(-c2cccc3c2OC(C2=NCCN2)CO3)cc1 (stereo unspecified) |  |  |  |  |  |  | 
661 | inactive | 1200 | inactive | 3090 |  |  |  | 501 | 0.55 | CO/N=C/c1ccccc1OC(C)C1=NCCN1 (stereo unspecified) |  |  |  |  |  |  | 
724 | inactive | 1070 |  | 832 |  | 12600 | 0.7 | 794 | 0.75 | c1ccc(-c2cccc3c2OCC(C2=NCCN2)O3)cc1 (stereo unspecified) |  |  |  |  |  |  | 
126 | inactive | 1070 | inactive | 245 | inactive |  |  |  |  | COC1(C2=NCCN2)COc2cccc(-c3ccccc3)c2O1 (stereo unspecified) |  |  |  |  |  |  | 
240 |  | 955 | inactive | 204 |  |  |  | 776 | 0.7 | c1ccc(-c2ccccc2OC(C2=NCCN2)c2ccccc2)cc1 (stereo unspecified) |  |  |  | 1000 | 0.45 |  | 
417 | inactive | 447 | inactive | 339 |  |  |  | 1000 | 0.45 | CCO/N=C/c1ccccc1OC(C)C1=NCCN1 (stereo unspecified) |  |  |  |  |  |  | 
288 |  | 708 |  | 912 |  | 3980 | 0.5 | 126 | 0.85 | CC(Oc1ccccc1/C=N/O)C1=NCCN1 (stereo unspecified) |  |  |  | 501 | 0.8 |  | 

Structure (SMILES) | Ki [1] [nM] | Activity [2] | Ki [3] [nM] | Activity [4] | Ki [5] [nM] | Activity [6] | EC50 [10] [nM] | Intrinsic activity [11] | EC50 [14] [nM] | Intrinsic activity [15] | pKb [7] | pKb [8] | pKb [9] | EC50 [12] [nM] | Intrinsic activity [13] | EC50 [16] [nM] | Intrinsic activity (Rattus norvegicus)
CC(Oc1ccccc1C1CCCC1)C1=NCCN1 (stereo unspecified) | 50.1 |  | 191 |  | 26.9 |  | 501 | 0.7 | 10 | 0.75 |  |  |  | 63.1 | 0.65 |  | 
CC(Oc1ccccc1)C1=NCCN1 (stereo unspecified) | 26.9 |  | 166 |  | 263 |  |  |  |  |  | 7.01 | 6.2 | 6.85 |  |  |  | 
c1ccc(OC(C2=NCCN2)c2ccccc2)cc1 (stereo unspecified) | 93.3 |  | 47.9 |  | 64.6 |  |  |  |  |  | 6.1 | 6.04 | 6.9 |  |  |  | 
C=CCc1ccccc1OC(C)C1=NCCN1 (stereo unspecified) [ALLYPHENYLINE] |  | inactive | 339 | inactive | 85.1 |  |  |  | 50.1 | 0.9 | 7.4 |  |  |  |  |  | 
CC(Oc1ccccc1C1CCCCC1)C1=NCCN1 (stereo unspecified) | 74.1 |  | 191 |  | 77.6 |  | 200 | 0.7 | 20.9 | 0.8 |  |  |  | 79.4 | 0.6 |  | 
CC(Oc1ccccc1-c1ccccc1)C1=NCCN1 (stereo unspecified) [BIPHENYLINE] |  |  |  |  |  |  |  | 0.5 |  | 0.8 |  |  |  |  | 0.7 | 3.02 | 1
